pEC50, pIC50: −log10 of the molar value. The source made the active and inactive calls. The rule behind the calls is not given here.
Legend:
[1] = molecular target: T1, Nitric oxide synthase, inducible (Homo sapiens, UniProt P35228); assay: Inhibition of human iNOS expressed in human HEK293 cells assessed as nitrite accumulation after 18 hrs by 2,3-diaminonapthalene assay; format: cell-based
How it was run: (§1)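 Transiently transfected cells plated at 5e5 cells/ml; compounds added immediately by pin transfer. Incubated 18 h for nitrite accumulation. Fluorescence (ex 360/em 425 nm) read after raising pH with NaOH (0.12 N final). Values are mean of three experiments with SD. At 100 µM, <50% inhibition is reported as >100.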

[2] = molecular target: T2, Nitric oxide synthase 1 (Homo sapiens, UniProt P29475); assay: Inhibition of human nNOS expressed in HEK293 cells assessed as inhibition ionomycin-induced nitric oxide production incubated for 24 hrs measured after 18 hrs of ionomycin challenge by 2,3-diaminonaphthalene assay; format: cell-based
How it was run: as §1, with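 “24” for “18”, “with compound, then activated by ionophore (0.8 µM final).” for “for nitrite accumulation.”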

[3] = molecular target: T3, Nitric oxide synthase, inducible (Mus musculus) (UniProt P29477); assay: Inhibition of IFN-gamma/LPS-induced iNOS dimerization in mouse RAW264.7 cells by Western blot analysis; format: cell-based
T3 sequence (whole entry): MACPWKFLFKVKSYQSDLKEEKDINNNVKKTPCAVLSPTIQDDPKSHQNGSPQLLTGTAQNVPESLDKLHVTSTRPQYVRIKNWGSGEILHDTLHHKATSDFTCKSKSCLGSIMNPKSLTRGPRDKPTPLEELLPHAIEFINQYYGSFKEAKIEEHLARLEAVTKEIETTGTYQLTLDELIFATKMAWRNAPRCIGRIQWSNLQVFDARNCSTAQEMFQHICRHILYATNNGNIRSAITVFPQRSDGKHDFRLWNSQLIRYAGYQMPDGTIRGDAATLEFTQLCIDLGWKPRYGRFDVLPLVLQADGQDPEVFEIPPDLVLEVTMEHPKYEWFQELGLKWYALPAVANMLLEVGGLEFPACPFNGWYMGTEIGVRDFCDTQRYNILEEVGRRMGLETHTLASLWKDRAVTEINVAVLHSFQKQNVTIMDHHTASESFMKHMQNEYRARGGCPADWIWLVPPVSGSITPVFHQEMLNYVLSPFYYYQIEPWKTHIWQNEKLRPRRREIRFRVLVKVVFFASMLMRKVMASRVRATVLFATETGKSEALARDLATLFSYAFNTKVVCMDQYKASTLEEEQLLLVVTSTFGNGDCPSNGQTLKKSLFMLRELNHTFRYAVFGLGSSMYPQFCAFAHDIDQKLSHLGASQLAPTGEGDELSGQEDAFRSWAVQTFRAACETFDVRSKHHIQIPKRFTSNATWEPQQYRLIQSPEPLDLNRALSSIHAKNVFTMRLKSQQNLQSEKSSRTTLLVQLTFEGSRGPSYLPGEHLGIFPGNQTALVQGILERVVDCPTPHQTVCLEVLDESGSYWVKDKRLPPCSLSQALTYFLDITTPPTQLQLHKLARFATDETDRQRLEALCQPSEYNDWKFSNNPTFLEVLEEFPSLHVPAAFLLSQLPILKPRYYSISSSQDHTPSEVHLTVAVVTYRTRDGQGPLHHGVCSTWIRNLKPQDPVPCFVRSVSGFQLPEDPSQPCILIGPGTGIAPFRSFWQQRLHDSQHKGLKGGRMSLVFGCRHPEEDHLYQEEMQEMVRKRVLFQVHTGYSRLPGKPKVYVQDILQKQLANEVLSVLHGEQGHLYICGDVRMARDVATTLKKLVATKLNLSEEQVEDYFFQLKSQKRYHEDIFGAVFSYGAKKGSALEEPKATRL
How it was run: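 RAW 264.7 cells seeded at 1.8 × 10⁶ cells/well and incubated 5 h. Then stimulated overnight with murine IFN-γ (100 U/mL final) and LPS (2 µg/mL final) plus 10 µM compound or vehicle (0.1% DMSO final). Lysates protein-normalized, run on 4–20% Tris–glycine gel under low-temperature SDS–PAGE in a cold room. Blotted with mouse anti-iNOS, read by infrared imaging.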

[4] = molecular target: T4, Nitric oxide synthase 3 (Homo sapiens, UniProt P29474); assay: Inhibition of human eNOS expressed in HEK293 cells assessed as inhibition A23187-induced nitric oxide production incubated for 24 hrs measured after 18 hrs of A23187 challenge by 2,3-diaminonaphthalene assay; format: cell-based
T4 sequence (P29474 whole entry): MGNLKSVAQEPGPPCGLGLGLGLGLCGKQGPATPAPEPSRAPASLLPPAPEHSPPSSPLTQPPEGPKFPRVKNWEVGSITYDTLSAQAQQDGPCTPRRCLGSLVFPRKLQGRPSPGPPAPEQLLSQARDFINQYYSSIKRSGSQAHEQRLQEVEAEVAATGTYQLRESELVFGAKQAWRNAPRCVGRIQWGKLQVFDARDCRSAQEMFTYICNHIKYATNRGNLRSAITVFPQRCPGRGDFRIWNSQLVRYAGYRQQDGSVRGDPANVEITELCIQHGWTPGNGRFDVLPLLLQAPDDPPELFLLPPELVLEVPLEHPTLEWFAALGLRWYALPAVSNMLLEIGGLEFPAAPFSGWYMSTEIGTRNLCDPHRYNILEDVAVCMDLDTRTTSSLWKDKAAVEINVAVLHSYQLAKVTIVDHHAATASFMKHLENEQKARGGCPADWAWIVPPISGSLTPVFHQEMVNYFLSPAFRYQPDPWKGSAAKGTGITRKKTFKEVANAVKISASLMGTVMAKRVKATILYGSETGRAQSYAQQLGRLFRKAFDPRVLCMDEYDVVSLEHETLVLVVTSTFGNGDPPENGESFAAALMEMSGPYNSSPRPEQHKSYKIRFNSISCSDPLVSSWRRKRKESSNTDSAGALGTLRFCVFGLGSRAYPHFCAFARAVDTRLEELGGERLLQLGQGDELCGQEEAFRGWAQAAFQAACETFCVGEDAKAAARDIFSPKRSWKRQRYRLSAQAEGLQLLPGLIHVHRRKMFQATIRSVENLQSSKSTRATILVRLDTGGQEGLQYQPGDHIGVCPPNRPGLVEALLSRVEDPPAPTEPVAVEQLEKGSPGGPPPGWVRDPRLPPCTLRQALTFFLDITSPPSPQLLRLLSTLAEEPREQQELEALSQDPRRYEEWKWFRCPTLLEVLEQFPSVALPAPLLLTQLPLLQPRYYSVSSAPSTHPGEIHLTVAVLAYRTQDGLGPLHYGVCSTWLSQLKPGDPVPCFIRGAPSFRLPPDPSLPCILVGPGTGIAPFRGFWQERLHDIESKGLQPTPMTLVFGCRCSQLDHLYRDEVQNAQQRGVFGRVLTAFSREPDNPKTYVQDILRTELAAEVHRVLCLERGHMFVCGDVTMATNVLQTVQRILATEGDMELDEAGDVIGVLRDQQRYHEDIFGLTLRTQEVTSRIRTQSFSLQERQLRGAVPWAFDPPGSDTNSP
How it was run: as §1, with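 “24” for “18”, “with compound, then activated by ionophore (0.8 µM final).” for “for nitrite accumulation.”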

[5] = molecular target: T1, Nitric oxide synthase, inducible; assay: Inhibition of human iNOS
[6] = tested on: Rattus norvegicus; assay: Antiinflammatory activity in Lewis rat assessed as inhibition of carrageenan-induced edema at 3 to 30 mg/kg, po administered 15 mins before carrageenan challenge measured after 5 hrs; format: functional, organism-based
[7] = tested on: Rattus norvegicus; assay: Antiinflammatory activity in Lewis rat assessed as inhibition of carrageenan-induced thermal hyperalgesia at 3 to 30 mg/kg, po administered 15 mins before carrageenan challenge measured after 5 hrs; format: functional, organism-based
[8] = tested on: Rattus norvegicus; assay: Antiinflammatory activity in po dosed Lewis rat endotoxemia model assessed as inhibition of LPS-induced plasma nitrate accumulation after 6 hrs; format: functional
[9] = molecular target: T5, Nitric oxide synthase 3 (Homo sapiens) (UniProt P29474); assay: Inhibition of human eNOS expressed in HEK293 cells assessed as inhibition A23187-induced nitric oxide production at 100 uM incubated for 24 hrs measured after 18 hrs of A23187 challenge by 2,3-diaminonaphthalene assay; format: cell-based
T5 sequence (whole entry): T4 sequence (P29474 whole entry)
How it was run: as §1, with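 “24” for “18”, “with compound, then activated by ionophore (0.8 µM final).” for “for nitrite accumulation.”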

[10] = molecular target: T2, Nitric oxide synthase 1; assay: Inhibition of human nNOS expressed in HEK293 cells assessed as inhibition ionomycin-induced nitric oxide production at 100 uM incubated for 24 hrs measured after 18 hrs of ionomycin challenge by 2,3-diaminonaphthalene assay; format: cell-based
How it was run: as §1, with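 “24” for “18”, “with compound, then activated by ionophore (0.8 µM final).” for “for nitrite accumulation.”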

[11] = tested on: Rattus norvegicus; assay: Analgesic activity in po dosed Lewis rat post operative brennan model assessed as incison-induced paw weight bearing response after 30 to 120 mins; format: functional, organism-based
[12] = molecular target: T1, Nitric oxide synthase, inducible; assay: Inhibition of human iNOS expressed in human HEK293 cells assessed as nitrite accumulation at 100 uM after 18 hrs by 2,3-diaminonapthalene assay; format: cell-based; how it was run: as §1

T1 sequence (P35228 whole entry): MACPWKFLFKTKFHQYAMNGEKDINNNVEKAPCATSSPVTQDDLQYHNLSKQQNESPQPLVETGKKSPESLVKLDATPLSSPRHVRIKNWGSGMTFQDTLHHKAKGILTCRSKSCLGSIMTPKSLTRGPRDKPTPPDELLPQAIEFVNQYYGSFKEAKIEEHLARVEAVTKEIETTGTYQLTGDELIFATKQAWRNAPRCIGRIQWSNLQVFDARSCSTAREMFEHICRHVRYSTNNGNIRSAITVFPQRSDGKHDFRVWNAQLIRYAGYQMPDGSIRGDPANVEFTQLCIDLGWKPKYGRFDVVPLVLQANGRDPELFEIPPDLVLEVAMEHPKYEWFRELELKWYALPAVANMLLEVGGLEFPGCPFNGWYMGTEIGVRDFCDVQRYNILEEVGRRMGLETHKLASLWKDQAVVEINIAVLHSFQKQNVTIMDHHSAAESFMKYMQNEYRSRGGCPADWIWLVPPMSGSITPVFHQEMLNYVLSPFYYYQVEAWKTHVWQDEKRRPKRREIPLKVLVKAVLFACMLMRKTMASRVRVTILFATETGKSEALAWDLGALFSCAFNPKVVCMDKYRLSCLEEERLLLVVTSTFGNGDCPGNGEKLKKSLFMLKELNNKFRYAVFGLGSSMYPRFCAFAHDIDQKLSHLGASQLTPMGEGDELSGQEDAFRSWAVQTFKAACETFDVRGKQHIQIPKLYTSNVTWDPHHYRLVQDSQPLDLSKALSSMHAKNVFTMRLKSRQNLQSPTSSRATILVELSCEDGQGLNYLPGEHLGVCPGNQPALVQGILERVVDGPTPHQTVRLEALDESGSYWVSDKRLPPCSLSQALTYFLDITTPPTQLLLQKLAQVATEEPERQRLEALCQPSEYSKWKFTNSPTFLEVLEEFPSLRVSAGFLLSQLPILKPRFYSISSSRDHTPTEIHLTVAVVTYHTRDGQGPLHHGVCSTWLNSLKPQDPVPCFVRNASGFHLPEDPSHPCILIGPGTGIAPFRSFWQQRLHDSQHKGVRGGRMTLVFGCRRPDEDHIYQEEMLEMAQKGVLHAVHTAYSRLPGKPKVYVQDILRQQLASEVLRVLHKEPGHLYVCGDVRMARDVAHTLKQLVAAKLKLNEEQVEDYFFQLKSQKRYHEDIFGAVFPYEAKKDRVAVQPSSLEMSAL
T2 sequence (P29475 whole entry): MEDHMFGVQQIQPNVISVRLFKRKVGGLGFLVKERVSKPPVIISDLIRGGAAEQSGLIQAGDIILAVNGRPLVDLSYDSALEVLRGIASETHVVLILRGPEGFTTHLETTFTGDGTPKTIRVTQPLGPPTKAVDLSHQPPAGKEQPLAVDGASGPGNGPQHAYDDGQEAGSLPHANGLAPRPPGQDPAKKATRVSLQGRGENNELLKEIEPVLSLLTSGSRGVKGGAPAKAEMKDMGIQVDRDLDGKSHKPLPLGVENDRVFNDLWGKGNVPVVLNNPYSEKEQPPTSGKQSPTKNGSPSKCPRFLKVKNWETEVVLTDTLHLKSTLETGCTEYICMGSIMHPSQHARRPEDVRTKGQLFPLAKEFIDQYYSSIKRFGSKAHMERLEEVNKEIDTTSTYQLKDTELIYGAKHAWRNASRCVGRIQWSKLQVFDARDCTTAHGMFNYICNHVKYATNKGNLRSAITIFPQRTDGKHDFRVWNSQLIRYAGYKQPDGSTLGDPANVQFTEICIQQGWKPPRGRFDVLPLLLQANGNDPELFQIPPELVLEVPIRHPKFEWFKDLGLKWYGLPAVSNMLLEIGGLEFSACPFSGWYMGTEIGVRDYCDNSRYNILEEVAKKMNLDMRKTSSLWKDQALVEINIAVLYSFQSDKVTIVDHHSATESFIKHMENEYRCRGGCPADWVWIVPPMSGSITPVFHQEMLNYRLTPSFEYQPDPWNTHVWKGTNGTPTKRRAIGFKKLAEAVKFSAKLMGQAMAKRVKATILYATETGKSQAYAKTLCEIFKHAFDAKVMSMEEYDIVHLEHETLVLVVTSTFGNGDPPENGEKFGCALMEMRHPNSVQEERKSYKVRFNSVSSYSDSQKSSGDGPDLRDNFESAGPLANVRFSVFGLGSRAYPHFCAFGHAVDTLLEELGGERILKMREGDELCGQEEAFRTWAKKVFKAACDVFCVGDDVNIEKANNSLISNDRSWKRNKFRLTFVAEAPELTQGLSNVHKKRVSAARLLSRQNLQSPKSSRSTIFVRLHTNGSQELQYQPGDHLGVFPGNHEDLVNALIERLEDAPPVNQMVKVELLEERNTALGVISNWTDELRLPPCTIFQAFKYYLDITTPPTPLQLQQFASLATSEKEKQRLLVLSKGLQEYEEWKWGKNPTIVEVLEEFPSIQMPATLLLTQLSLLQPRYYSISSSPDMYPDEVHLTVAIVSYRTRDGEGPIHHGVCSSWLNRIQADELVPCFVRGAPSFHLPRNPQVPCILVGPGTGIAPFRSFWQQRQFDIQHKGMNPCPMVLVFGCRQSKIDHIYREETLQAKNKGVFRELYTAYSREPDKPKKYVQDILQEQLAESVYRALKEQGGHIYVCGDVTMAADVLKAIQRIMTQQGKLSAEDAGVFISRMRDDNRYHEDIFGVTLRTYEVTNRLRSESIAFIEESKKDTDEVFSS

| pEC50 [1] | pEC50 [2] | inhibition [3] | pEC50 [4] | pIC50 [5] | inhibition [9] [%] | inhibition [10] [%] | inhibition [12] [%] | Structure (SMILES) | inhibition [6] | inhibition [7] | ED50 [8] [mg/kg] | Activity [11] |
| --- | --- | --- | --- | --- | --- | --- | --- | --- | --- | --- | --- | --- |
| 8.10 | 4.76 | Active | < 4.00 | 8.15 |  |  |  | CN(CCCNCc1ccc2c(c1)OCO2)c1nc(-n2ccnc2)ns1 [KD7040] |  |  |  |  |
| 5.64 | < 4.00 |  | < 4.00 |  | < 50 | < 50 |  | Cc1cc(C(C)(C)NCCNCc2ccc3c(c2)OCO3)nc(-n2ccnc2)n1 | Active | Active | 9.3 | Active |
|  |  | Active |  | 8.00 |  |  |  | Cc1cc(N(C)CCCNCc2ccc3c(c2)OCO3)nc(-n2ccnc2)n1 |  |  |  |  |
| < 4.00 | < 4.00 | Active | < 4.00 | < 4.00 | < 50 | < 50 | < 50 | CN(CCCNCc1ccccc1)c1nc(-n2ccnc2)ns1 |  |  |  |  |
|  |  | inactive |  | < 4.00 |  |  |  | Cc1cc(N(C)CCCNCc2ccc3c(c2)OCO3)nc(-n2cccc2)n1 |  |  |  |  |
